This data set has as its system RAW264.7 cells. Put plainly: Cytotoxicity test, CCK-8. It is filed as cell-based. Conditions: 10 μM, 48 h, CCK-8, OD 450 nm, duplicate independent experiments. The procedure, abridged: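 RAW264.7 cells seeded at 1 × 10^5 per mL and exposed for 48 h to test compound at 0, 1.25, 2.5, 5 and 10 μM. CCK-8 reagent added, then 4 h at 37 °C protected from light. Absorbance read at 450 nm. Survival rate = OD of treated / OD of blank control; cytotoxic effect = 1 − survival rate.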

Take `NCC1CC(=S)N2CC3CCCN4CCCC(C34)C2C1` (stereo not shown) [M19, 13-Aminomethyl-15-thiomatrine]: the cell viability inhibition entry is given as “about 20%”.
